# Experimental data from article PMC3517046 (ChemMedChem, 2011).
# Tests used:
# [1] = target: recombinant, purified human ATX (Homo sapiens, UniProt Q13822); test: ATX IC50 and mechanism of inhibition; format: biochemical
# Method in brief: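 Recombinant purified human ATX with FS3 (1 µM final) in Tris 50 mM, NaCl 140 mM, KCl 5 mM, CaCl2 1 mM, MgCl2 1 mM, pH 8.0, plus 15 µM fatty-acid-free BSA. IC50 came from full dose-responses. For mechanism, FS3 was varied 0.3–20 µM at three inhibitor levels including zero.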
# ATX [2] = target: T1, ATX (Homo sapiens, UniProt Q13822); test: Inhibition of LPA production from ADMAN-LPC by ATX; format: biochemical; conditions: compound 3 μM, 0.5 μM ADMAN-LPC, 100 nM ATX
# Method in brief: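 ADMAN-LPC (0.5 µM final) was incubated with 100 nM ATX, with or without 3 µM test compound, at 37 °C for 4 h. Lipids were extracted and separated by silica TLC in CHCl3/MeOH/NH4OH (60:35:8). Fluorescent LPC and LPA bands were visualized under a UV imager.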
# ATX [3] = target: T1, ATX; test: Inhibition of pNP-TMP hydrolysis by ATX; format: biochemical; conditions: compound 10 μM, 5 mM pNP-TMP, 4 nM ATX; compared with LPA 18:1 10 μM
# Method in brief: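 Reactions held 4 nM ATX and 5 mM pNP-TMP, with vehicle or 10 µM test compound, in Tris 50 mM/NaCl 140 mM/KCl 5 mM/CaCl2 1 mM/MgCl2 1 mM, pH 8.0. They ran at 37 °C with absorbance monitored at 405 nm.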
# MM1 hepatoma cells = test: MM1 cell invasion of HUVEC monolayers; format: cell-based, rat
# Method in brief: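 HUVECs (passage 7, 1.3×10^5/well) were grown on 0.2% gelatin for two days to confluence. Rat MM1 hepatoma cells, calcein AM-labelled (2 µg/mL, 2 h), were seeded at 5×10^4/well. Invasion ran 24 h in MCDB-131 with 1% serum, with or without 1.5 µM LPC (BSA-complexed, 30 µM BSA final). After five PBS rinses and formalin fixation, flattened cells beneath the monolayer were counted in ≥5 fields at 100×.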
# [4] = Pharmacokinetics after i.v. bolus; format: in vivo, Sprague-Dawley rats; conditions: rat
# Method in brief: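 Male Sprague–Dawley rats (250–275 g) fitted with jugular and femoral catheters received a single 5.8 mg/kg i.v. femoral bolus; drug was dissolved in propylene glycol and diluted in rat plasma. Jugular blood was drawn from 5 to 1440 min into lithium heparin. Plasma was butanol-extracted at pH 4.0 with internal standard and quantified by LC-MS/MS on a C8 column. Non-compartmental analysis gave AUC (trapezoidal), CL=dose/AUC, MRT=AUMC/AUC and Vdss=CL×MRT.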
# plasma LPA = test: Plasma LPA levels after i.v. bolus; format: in vivo, Sprague-Dawley rats; conditions: rat, i.v. 5.8 mg/kg, first rapid decrease
# Swiss mice = test: Acute murine toxicity study; format: in vivo; conditions: 1-10-30 mg/kg/day for 10 days
# NPP6 = target: T2, NPP6 (Homo sapiens, UniProt Q6UWR7); test: NPP6 inhibition assay; format: biochemical; conditions: read-out: NPP6 Activity, % control (10μM)
# T2 sequence (Q6UWR7 23-440): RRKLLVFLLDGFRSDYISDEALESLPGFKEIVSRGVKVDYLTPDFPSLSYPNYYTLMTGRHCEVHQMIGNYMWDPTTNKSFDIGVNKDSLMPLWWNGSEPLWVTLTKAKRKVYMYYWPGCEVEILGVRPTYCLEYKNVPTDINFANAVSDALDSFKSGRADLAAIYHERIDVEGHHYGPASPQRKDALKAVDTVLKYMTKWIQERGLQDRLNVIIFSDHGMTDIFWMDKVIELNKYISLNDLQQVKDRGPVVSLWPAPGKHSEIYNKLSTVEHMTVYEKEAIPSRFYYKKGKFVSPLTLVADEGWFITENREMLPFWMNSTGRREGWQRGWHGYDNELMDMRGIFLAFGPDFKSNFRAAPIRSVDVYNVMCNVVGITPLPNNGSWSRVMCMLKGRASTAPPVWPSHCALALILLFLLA
# Method in brief: (§1)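 Recombinant purified NPP6 or NPP7 (8.3 nM final) was incubated with pNPPC (10 µM) and a single 10 µM compound concentration. Liberated p-nitrophenol was read at 405 nm for up to 1 h, within the linear range. Activity was normalized to vehicle control.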
# NPP7 = target: T3, NPP7 (Homo sapiens, UniProt Q6UWV6); test: NPP7 inhibition assay; format: biochemical; conditions: read-out: NPP7 Activity, % control (10μM)
# T3 sequence (Q6UWV6 22-458): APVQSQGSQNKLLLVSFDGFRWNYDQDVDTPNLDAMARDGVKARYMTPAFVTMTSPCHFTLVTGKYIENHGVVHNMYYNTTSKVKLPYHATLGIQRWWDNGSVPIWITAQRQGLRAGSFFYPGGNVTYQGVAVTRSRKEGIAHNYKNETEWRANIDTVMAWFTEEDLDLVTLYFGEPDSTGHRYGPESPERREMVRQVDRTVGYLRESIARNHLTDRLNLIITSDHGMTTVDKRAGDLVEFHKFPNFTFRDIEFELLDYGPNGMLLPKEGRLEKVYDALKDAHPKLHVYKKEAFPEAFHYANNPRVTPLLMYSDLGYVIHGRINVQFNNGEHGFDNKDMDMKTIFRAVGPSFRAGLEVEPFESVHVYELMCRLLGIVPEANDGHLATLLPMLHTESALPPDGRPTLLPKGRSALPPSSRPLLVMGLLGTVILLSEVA
# Method in brief: as §1
# [5] = male, Sprague-Dawley, plasma, iv, 5.8 mg/kg
SMILES,"ATX Mechanism of Inhibition ([1]; FS-3 substrate 0.3-20 μM, inhibitor 0, 0.5x, 2x IC50)","ATX Ki′ ([1]; affinity for enzyme substrate complex, FS-3) [nM]",inhibition of hydrolysis of ADMAN-LPC (LPA production) (ATX [2]),inhibition of hydrolysis of pNP-TMP (ATX [3]),"basal rate of invasion of HUVEC monolayer (MM1 hepatoma cells; compounds alone, without LPC)","LPC-dependent invasion of the HUVEC monolayer (MM1 hepatoma cells; with 1.5 μM LPC, 24 h)","MRT [4, 5] [h]","clearance [4, 5] [mL/min/kg]","half-life ([4]; male, Sprague-Dawley, plasma, iv, 5.8 mg/kg, terminal half-life, i.v. 5.8 mg/kg) [h]",mean plasma residence time ([4]; i.v. 5.8 mg/kg) [h],time of nadir of plasma LPA levels (plasma LPA) [min],death (Swiss mice),non-observable adverse effect level (Swiss mice; i.p.) [mg/kg],remaining activity at 10 µM (NPP6) [%],remaining activity at 10 µM (NPP7) [%]
"CCCCCCCCCCCCCCCc1ccc(CP(=O)(O)O)cc1 [Compound 22, 4-pentadecylbenzylphosphonic acid]",Mixed,280,inhibited,inhibit the hydrolysis,did not reduce,dose-dependently inhibited,7.6,8.6 ± 0.5,10,7.6 ± 0.5,60,No death was detected in any of the groups,> 10,–,–
"CCCCCCCCCCCCCC(=O)Nc1ccc(CP(=O)(O)O)cc1 [Compound S32826, 4-tetradecanoylaminobenzyl phosphonic acid]",–,–,–,–,–,–,–,–,–,–,–,–,–,102,101
